Laboratory results reported in PMC8434889 (Bioorganic Chemistry, 2021).

What was measured:
[1] = tested on: Con A-induced T cell proliferation of murine splenocytes; assay: Con A-induced T-cell proliferation; type: cell-based, mouse; settings: 48 h; for IC50: Mus musculus, T-cell, read-out: Con A-induced T-cell proliferation IC50
Summary of the method: (§1)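 Splenocytes from 6–8-week-old female BALB/c mice, with erythrocytes lysed in NH4Cl/Tris buffer (pH 7.2), in RPMI 1640 with 10% FBS and penicillin/streptomycin. Cells at 5 × 10^5 in triplicate for 48 h with or without test compound (DMSO stock diluted in medium). Stimulation: ConA 1 μg/mL for T cells or LPS 10 μg/mL for B cells. [3H]thymidine 0.5 μCi/well pulse for 8 h, filter harvest, scintillation counting. IC50 from log(inhibitor)–normalized response nonlinear fit.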

IL-6 [2] = assay: Con A-induced cytokine production in splenocytes, IL-6; type: cell-based; settings: Mus musculus, Splenocyte, 48 h, read-out: IC50 IL-6
[3] = Cytotoxicity in RAW264.7 cell; type: cell-based; settings: mouse, RAW264.7 macrophage cells
Summary of the method: (§2)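 MTT assay after 48 h culture in triplicate with or without test compound. Cells: 8 × 10^5 BALB/c splenocytes or 1 × 10^5 RAW264.7 cells. MTT reagent (5 mg/mL) added 4 h before end of culture; formazan dissolved in DMSO; absorbance at 570 nm. CC50 from log(inhibitor)–normalized response nonlinear fit.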

IL-1β [4] = assay: LPS-induced cytokine production in RAW264.7 cell, IL-1β; type: cell-based; settings: Mus musculus, RAW264.7, 48 h, read-out: IL-1β IC50
Summary of the method: (§3)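 Murine RAW264.7 macrophages grown in DMEM with 10% FBS, 2 mM L-glutamine and penicillin/streptomycin at 37 °C, 5% CO2. Cells at 1 × 10^5 in triplicate with or without test compound, then LPS 10 μg/mL for 48 h. Supernatant IL-1β, IL-6 and TNF-α by ELISA. IC50 from log(inhibitor)–normalized response nonlinear fit.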

[5] = molecular target: SARS-Cov2 spike glycoprotein (Severe acute respiratory syndrome coronavirus 2, UniProt P0DTC2); assay: cell-based; type: cell-based, SARS-CoV-2
Huh7 cell = settings: read-out: Huh7 cell CC50; MTT, 2 days
IL-17 = assay: Con A-induced cytokine production in splenocytes, IL-17; type: cell-based; settings: Mus musculus, Splenocyte, 48 h, read-out: IC50 IL-17
IL-1β [6] = assay: LPS-induced cytokine production in splenocytes, IL-1β; type: cell-based; settings: Mus musculus, Splenocyte, 48 h, read-out: IC50 IL-1β
IFN-γ = assay: Con A-induced cytokine production in splenocytes, IFN-γ; type: cell-based; settings: Mus musculus, Splenocyte, 48 h, read-out: IC50 IFN-γ
[7] = tested on: LPS-induced B cell proliferation of murine splenocytes; assay: LPS-induced B-cell proliferation; type: cell-based, mouse; settings: 48 h; for IC50: Mus musculus, B-cell, read-out: LPS-induced B-cell proliferation IC50
Summary of the method: as §1

IL-6 [8] = assay: LPS-induced cytokine production in splenocytes, IL-6; type: cell-based; settings: Mus musculus, Splenocyte, 48 h, read-out: IC50 IL-6
TNF-α = assay: LPS-induced cytokine production in RAW264.7 cell, TNF-α; type: cell-based; settings: Mus musculus, RAW264.7, 48 h, read-out: TNF-α IC50
Summary of the method: as §3

IL-6 [9] = assay: LPS-induced cytokine production in RAW264.7 cell, IL-6; type: cell-based; settings: Mus musculus, RAW264.7, 48 h, read-out: IL-6 IC50
Summary of the method: as §3

Splenocytes cytotoxicity = type: cell-based; settings: female, BALB/c, mouse, murine splenocytes
Summary of the method: as §2

in vitro = settings: human

Work on `CCN(CCCC(C)Nc1ccnc2cc(Cl)ccc12)CCNC(=O)C(F)(F)C1CCN(CC(O)C(F)(F)F)CC1` (stereo not drawn) [Compound 9, N-(2-((4-((7-Chloroquinolin-4-yl)amino)pentyl)(ethyl)amino)ethyl)-2,2-difluoro-2-(1-(3,3,3-trifluoro-2-hydroxypropyl)piperidin-4-yl)acetamide] yielded an IC50 [1] of 2.85 ± 0.49 µM, an IC50 (IL-6 [2]) of 0.16 ± 0.08 µM and a CC50 at 48 h [3] of 48.64 ± 0.18 µM. It also gave an IC50 (IL-1β [4]) of 0.72 ± 0.17 µM, an EC50 [5] of 32.8 µM and a CC50 (Huh7 cell) of 16.7 µM. The IC50 (IL-17) was 1.04 ± 0.2 µM, the IC50 (IL-1β [6]) was 0.21 ± 0.08 µM and the IC50 (IFN-γ) was 1.23 ± 0.23 µM. The IC50 [7] was 1.07 ± 0.23 µM, the IC50 (IL-6 [8]) was 0.01 ± 0.01 µM and the IC50 (TNF-α) was 15.9 ± 0.45 µM. It also gave an IC50 (IL-6 [9]) of 1.61 ± 0.25 µM and a CC50 at 48 h (Splenocytes cytotoxicity) of 5.71 ± 1.04 µM.

For `CCN(CCCC(C)Nc1ccnc2cc(Cl)ccc12)CCNC1CNC1` (stereo not drawn) [Compound 5, N^1-(2-(Azetidin-3-ylamino)ethyl)-N^4-(7-chloroquinolin-4-yl)-N^1-ethylpentane-1,4-diamine], the IC50 [1] was greater than 250 µM, the “Con A-induced T-cell proliferation IC50” value ([1]; murine splenocytes, Con A 1 μg/mL) was “lost activity completely” and the CC50 (in vitro) was greater than 80 µM. For the same compound, the EC50 [5] was greater than 80 µM, the IC50 [7] was greater than 250 µM and the “LPS-induced B-cell proliferation IC50” value ([7]; murine splenocytes, LPS 10 μg/mL) was “lost activity completely”. For the same compound, the CC50 at 48 h (Splenocytes cytotoxicity) was greater than 250 µM.

`CCN(CC)CCCC(C)Nc1ccnc2cc(Cl)ccc12` (stereo not drawn) [Compound 1, chloroquine, reference compound] gave an IC50 [1] of 15.27 ± 0.13 µM, an IC50 (IL-6 [2]) of 7.2 ± 1.49 µM and a CC50 at 48 h [3] of 21.9 ± 3.59 µM. The CC50 (in vitro) was 26.4 µM, the IC50 (IL-1β [4]) was 2.72 ± 0.75 µM and the IC50 (IL-17) was 0.65 ± 0.28 µM. The IC50 (IL-1β [6]) was 0.48 ± 0.34 µM, the IC50 (IFN-γ) was 0.65 ± 0.31 µM and the IC50 [7] was 14.6 ± 0.56 µM. It also gave an IC50 (IL-6 [8]) of 0.81 ± 0.78 µM, an IC50 (TNF-α) of 35 ± 18.7 µM and an IC50 (IL-6 [9]) of 14.6 ± 1.27 µM. The CC50 at 48 h (Splenocytes cytotoxicity) was 25.5 ± 2.47 µM.

Work on `CCN(CCCC(C)Nc1ccnc2cc(Cl)ccc12)CCNC(=O)C(F)(F)C1CCNCC1` (stereo not drawn) [Compound 8, N-(2-((4-((7-Chloroquinolin-4-yl)amino)pentyl)(ethyl)amino)ethyl)-2,2-difluoro-2-(piperidin-4-yl)acetamide] yielded an IC50 [1] of 45.4 ± 1.43 µM, a CC50 (in vitro) of 27.3 µM and an EC50 [5] of 31.6 µM. For the same compound, the IC50 [7] was 28.3 ± 6.13 µM and the CC50 at 48 h (Splenocytes cytotoxicity) was 71.6 ± 3.47 µM.
